Data as given in PMC2646883 (Biochemistry, 2008).
Where “and” joins values, the source holds several entries; their conditions need not be identical. Equal values may be shown once. Read-outs that look alike come from different tables or passages of the source. Blank lines part the entries; values can stand above or below the molecule they belong to.

How the values were obtained:
[1] = biological target: T1, CpIMPDH (Cryptosporidium parvum, UniProt Q8T6T2); details: cited from earlier work
T1 sequence (Q8T6T2 1-400): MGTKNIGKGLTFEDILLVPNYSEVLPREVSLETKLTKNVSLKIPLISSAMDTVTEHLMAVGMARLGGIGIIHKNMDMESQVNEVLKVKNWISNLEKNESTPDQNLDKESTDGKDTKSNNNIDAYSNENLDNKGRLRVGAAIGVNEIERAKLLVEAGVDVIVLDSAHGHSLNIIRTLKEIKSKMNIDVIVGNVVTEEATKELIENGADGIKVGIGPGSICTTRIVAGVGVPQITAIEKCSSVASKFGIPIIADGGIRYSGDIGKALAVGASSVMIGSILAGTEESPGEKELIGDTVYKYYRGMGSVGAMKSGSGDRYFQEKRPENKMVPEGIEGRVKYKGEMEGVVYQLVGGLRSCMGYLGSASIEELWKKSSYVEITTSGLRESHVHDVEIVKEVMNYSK

[2] = biological target: T2, TfIMPDH (Tritrichomonas foetus, UniProt P50097); details: refs 14 and 23; cited from earlier work
T2 sequence (P50097 1-503): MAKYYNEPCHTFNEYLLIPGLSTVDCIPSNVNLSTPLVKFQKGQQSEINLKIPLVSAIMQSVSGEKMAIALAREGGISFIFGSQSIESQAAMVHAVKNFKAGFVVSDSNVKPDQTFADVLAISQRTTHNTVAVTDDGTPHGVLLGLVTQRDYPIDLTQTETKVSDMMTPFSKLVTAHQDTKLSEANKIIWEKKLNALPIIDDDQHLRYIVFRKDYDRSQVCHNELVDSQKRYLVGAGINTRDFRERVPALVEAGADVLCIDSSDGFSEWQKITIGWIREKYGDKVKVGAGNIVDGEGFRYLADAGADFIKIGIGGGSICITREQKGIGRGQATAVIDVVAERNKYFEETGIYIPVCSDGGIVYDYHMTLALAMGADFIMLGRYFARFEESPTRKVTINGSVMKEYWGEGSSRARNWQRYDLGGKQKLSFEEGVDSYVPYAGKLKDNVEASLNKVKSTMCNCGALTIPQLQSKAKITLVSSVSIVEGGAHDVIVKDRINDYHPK

[3] = biological target: T1, CpIMPDH; experiment: Steady-state kinetics of CpIMPDH; assay type: biochemical; details: for D2Okcat (solvent deuterium isotope effect on kcat): dinucleotide varied, 500 μM IMP, H2O vs D2O
[4] = biological target: T1, CpIMPDH; experiment: Equilibrium dissociation constants by intrinsic protein fluorescence; assay type: binding; details: for Kd: free enzyme, 50 mM Tris-HCl, pH 8.0, 100 mM KCl, 1 mM DTT, 25 °C
[5] = biological target: T3, hIMPDH2 (Homo sapiens, UniProt P12268); details: cited from earlier work
[6] = biological target: T1, CpIMPDH; experiment: Pre-steady-state kinetics and global fits of the CpIMPDH reaction; assay type: biochemical
[7] = biological target: T3, hIMPDH2; experiment: Steady-state kinetics of hIMPDH2; assay type: biochemical; details: NAD^+ varied, 400 μM IMP, H2O vs D2O
Summary of the method: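 Buffer was 50 mM Tris-HCl pH 8.0, 100 mM KCl, 1 mM DTT, made in H2O or D2O, with D2O meter readings adjusted by adding 0.4. Runs were at 25 °C. […] Steady-state parameters came from eq 2.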

[8] = biological target: T3, hIMPDH2; experiment: Pre-steady-state kinetics and global fits of the hIMPDH2 reaction; assay type: biochemical; details: for Kapp ([NAD^+] at 1/2 kmax) / kmax/Kapp / kmax: fluorescence; for kmax: NAD^+ varied, 4 μM enzyme
[9] = biological target: T2, TfIMPDH; experiment: Inhibition by ligands of the dinucleotide site, TfIMPDH; assay type: biochemical
[10] = biological target: T3, hIMPDH2; details: cited from earlier work; remark: listed apart in the source
[11] = biological target: T1, CpIMPDH; experiment: XMP binding kinetics by stopped-flow protein fluorescence; details: 0.4 μM enzyme, 30 or 120 μM XMP, 25 °C
[12] = substrate: NC(=O)c1ccc[n+]([C@@H]2O[C@H](COP(=O)([O-])OP(=O)(O)OC[C@H]3O[C@@H](n4cnc5c(N)ncnc54)[C@H](O)[C@@H]3O)[C@@H](O)[C@H]2O)c1; experiment: Pre-steady-state kinetics and global fits of the CpIMPDH reaction; assay type: biochemical, Cryptosporidium parvum; details: other: calculated from global-fit rate constants (eq 12)

Molecule: Nc1ncnc2c1ncn2[C@@H]1O[C@H](COP(=O)(O)OP(=O)(O)O)[C@@H](O)[C@H]1O [ADP, adenosine-5′-diphosphate]
Ki [1]: 42000 ± 6000 µM
Ki [2]: 31000 ± 2000 µM

Molecule: CC(=O)c1ccc[n+]([C@@H]2O[C@H](COP(=O)([O-])OP(=O)(O)OC[C@H]3O[C@@H](n4cnc5c(N)ncnc54)[C@H](O)[C@@H]3O)[C@@H](O)[C@H]2O)c1 [APAD^+, 3-acetylpyridine adenine dinucleotide]
D2Okcat (solvent deuterium isotope effect on kcat) [3]: 3.3 and 3.3 ± 0.1
Km ([3]; read-out: KM dinucleotide, pH 8.0, 25 °C, APAD^+ at saturating IMP (500 μM)): 190 ± 9 µM

Molecule: NC(=O)c1csc([C@@H]2O[C@H](CO)[C@@H](O)[C@H]2O)n1 [Tz, 2-β-D-ribofuranosylthiazole-4-carboxamide]
Ki [2]: 50000 ± 10000 µM

B1: CpIMPDH (Cryptosporidium parvum) (protein)
chain: T1 sequence (Q8T6T2 1-400)
Km [12]: 40 µM

Second part, led by results:

Kd [4]: 4.8 ± 0.6 µM
Molecule: Nc1nc2c(ncn2[C@@H]2O[C@H](COP(=O)(O)O)[C@@H](O)[C@H]2O)c(=O)[nH]1 [GMP, guanosine monophosphate]

Kd [4]: 2.3 ± 0.2 µM
factor of greater affinity of NADH than NAD^+ ([4]; ratio of Kd values): 6
Molecule: NC(=O)C1=CN([C@@H]2O[C@H](COP(=O)(O)OP(=O)(O)OC[C@H]3O[C@@H](n4cnc5c(N)ncnc54)[C@H](O)[C@@H]3O)[C@@H](O)[C@H]2O)C=CC1 [NADH, reduced nicotinamide adenine dinucleotide]

Kd ([4]; Kd): 14 ± 1 µM
Kd ([6]; Kintr (intrinsic binding constant), NAD^+, derived from the global fits, Kc = 4): 300 µM
kmax/Kapp ([6]; monitored by absorbance): 80000 M⁻¹ s⁻¹
Kapp ([NAD^+] at 1/2 kmax) ([6]; monitored by absorbance, 500 μM IMP): 510 ± 90 µM
kmax (maximal kobs of burst, kburst) ([6]; monitored by absorbance, NAD^+ varied, 500 μM IMP): 41 ± 2 s⁻¹
kmax/Kapp ([6]; monitored by fluorescence): 56000 M⁻¹ s⁻¹
Kapp ([NAD^+] at 1/2 kmax) ([6]; monitored by fluorescence, 500 μM IMP): 290 ± 60 µM
kmax (maximal kobs of burst) ([6]; monitored by fluorescence, NAD^+ varied, 500 μM IMP): 16 s⁻¹ and 16 ± 1 s⁻¹
D2Okcat (solvent deuterium isotope effect on kcat) [7]: 1.8 ± 0.1
D2Okcat (solvent deuterium isotope effect on kcat) [3]: 2.6 and 2.6 ± 0.1
Kd ([8]; Kintr (intrinsic binding constant), NAD^+, derived from the global fits, Kc ≤0.2): 590 µM
Kapp ([NAD^+] at 1/2 kmax) ([8]; burst phase): 86 ± 5 µM
kmax/Kapp ([8]; burst phase): 140000 M⁻¹ s⁻¹
kmax ([8]; burst phase): 12 ± 1 s⁻¹
Kapp ([NAD^+] at 1/2 kmax) ([8]; lag phase): 68 ± 1 µM
kmax/Kapp ([8]; lag phase): 340000 M⁻¹ s⁻¹
kmax ([8]; lag phase): 23 ± 1 s⁻¹
Kd [9]: 70 µM
Molecule: NC(=O)c1ccc[n+]([C@@H]2O[C@H](COP(=O)([O-])OP(=O)(O)OC[C@H]3O[C@@H](n4cnc5c(N)ncnc54)[C@H](O)[C@@H]3O)[C@@H](O)[C@H]2O)c1 [NAD^+, nicotinamide adenine dinucleotide]
kcat ([5]; NAD^+ reaction, pH 8.0, 25 °C): 0.39 ± 0.01 ^c s^−1
Km ([5]; read-out: KM dinucleotide): 6 ± 1 µM
k12/k11 = Kii (NAD^+ binding to E-XMP*) ([5]; value fixed for global fitting): 590 µM
Kii [2]: 6.8 ± 1.8 mM

Kd ([4]; Kd): 5.6 ± 0.6 µM
rate of XMP binding / release (too fast to measure) [11]: ≥ 200 s⁻¹
Molecule: O=c1[nH]c(=O)c2ncn([C@@H]3O[C@H](COP(=O)(O)O)[C@@H](O)[C@H]3O)c2[nH]1 [XMP, xanthosine 5′-monophosphate]
Kd [10]: 140 µM
